Assay outcomes deposited in PubChem BioAssay by several laboratories.
Sampled rows, rich in hits. Any-hit rate of the full collection: about 2.2%.
MDM2 E3 inh = inhibitors of human Mdm2 E3 ubiquitin ligase; Q00987; cell-based MDM2 ubiquitination luciferase reporter, 2 h; 0 = plate control, 100 = twice control, blank-subtracted; signal enhancement, % at 5 µM; 210,000 tested, 0.11% active;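 active = signal enhancement of 30% or more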;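 note: luminescence tracks abundance of the self-degrading MDM2-luciferase fusion protein; higher signal means inhibition of MDM2 E3 ligase activity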
Target sequence (Q00987 whole entry, looked up, the tested form may be a part): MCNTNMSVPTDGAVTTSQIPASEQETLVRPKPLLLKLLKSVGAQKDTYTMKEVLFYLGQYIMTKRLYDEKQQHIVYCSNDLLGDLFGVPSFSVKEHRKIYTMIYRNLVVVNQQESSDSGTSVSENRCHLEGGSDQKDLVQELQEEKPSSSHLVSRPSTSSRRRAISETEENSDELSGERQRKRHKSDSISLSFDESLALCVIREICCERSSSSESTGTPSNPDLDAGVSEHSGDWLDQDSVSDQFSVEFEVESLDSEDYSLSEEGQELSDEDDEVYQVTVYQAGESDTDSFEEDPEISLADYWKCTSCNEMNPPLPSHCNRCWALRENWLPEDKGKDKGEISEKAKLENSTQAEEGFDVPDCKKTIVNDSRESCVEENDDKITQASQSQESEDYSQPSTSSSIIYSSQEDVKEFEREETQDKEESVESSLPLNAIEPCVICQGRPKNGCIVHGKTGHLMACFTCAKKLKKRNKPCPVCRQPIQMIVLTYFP
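system = mammalian cells stably expressing self-ubiquitinating, self-degrading MDM2 E3–luciferase fusion | quantity = 2000 cells per well seeded | incubation = 4 h cell settling then 2 h compound exposure, 37 °C | signal = SteadyLite luminescence, 15 min reagent step | benchmarks = plate control and blank wells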
RBBP9 inh = human RBBP9 hydrolase inhibition | recombinant RBBP9, FP-Rh probe fluorescence polarization | inhibition, % at 7.94 µM | 220,000 tested, 0.2% active | AID 1515;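 active = inhibition above the campaign mean of all tested compounds plus 3 SD, cut at about 14% in these data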
Target sequence (O75884 whole entry, looked up): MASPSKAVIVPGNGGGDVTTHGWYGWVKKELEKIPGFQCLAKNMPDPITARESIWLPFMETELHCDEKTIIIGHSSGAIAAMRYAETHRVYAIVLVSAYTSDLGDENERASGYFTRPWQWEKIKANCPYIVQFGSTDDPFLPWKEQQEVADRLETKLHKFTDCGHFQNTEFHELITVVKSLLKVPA
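Test system – recombinant human RBBP9 · Input – RBBP9 2.5 µM in dispensing solution, pre-mixing · Medium – Tris buffer pH 8.0, NaCl, Pluronic · Schedule – preincubation 30 min plus labeling 45 min at 25 °C · Measured by – fluorescence polarization · Measure – % inhibition · Controls – DMSO and no-protein wells · Replicates – one well per compound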
Ins promoter up = MIN6 insulin promoter up-regulation. z-score at 5 µM. AID 1625. 190,000 tested, 0.3% active. MIN6 insulin promoter-GFP reporter, high-content imaging; hits give high values;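 active = z-score above 3 at 5 µM with at least 500 cells counted in the well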
INS promoter inh = TRM-6 insulin promoter activity inhibition; TRM-6 cells, insulin promoter-eGFP reporter, imaging; reporter expression induced with tamoxifen; inhibition, % at 2 µM; 130,000 tested, 0.9% active; AID 1273;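 active = inhibition above the mean plus 3 SD, with well images judged a real hit on visual review, cut at about 60% in these data, passing the limit was not always enough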
Wee1 degr inh = blocks degradation of human Wee1 kinase; P30291; HeLa Luc-Wee1K328M stability, luciferase luminescence; 100% = proteasome inhibitor MG132 effect; reporter increase, % at 5 µM; 220,000 tested, 1.2% active;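 active = activation above the mean of all tested compounds plus 3 SD, set per screening run, cut at about 8.8% in these data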;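 note: cells exposed to compound for 20 h before luminescence read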
Hsp70 activator = Hsp70 transcriptional activation, primary screen | 200,000 tested, 0.04% active | HeLa Hsp70 promoter luciferase reporter, luminescence; scaled: vehicle 0, proteasome-inhibitor control 100% | activation, % at 10 µM;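 active = activation above the mean across all tested compounds plus 3 SD, cutoff set per campaign, cut at about 5.5% in these data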
Each line names hits and unclear results; the compound was inactive in the other large screens; ! = a repeat was not active.

OCCCNC(=S)Nc1ccc(Br)cc1Cl	Wee1 degr inh 8.9 (no result: INS promoter inh, Hsp70 activator)
O=c1oc2ccccc2c(N2CCOCC2)c1[N+](=O)[O-]	none (no result: Ins promoter up, INS promoter inh)
CCCC(=O)N(c1ccc(OCC)cc1)C1C=CS(=O)(=O)C1 (stereo not given)	none
NC(N)=Nc1nc2ccccc2o1	none (no result: INS promoter inh, Hsp70 activator)
COc1ccccc1C(=O)OCC(=O)Nc1cc(S(=O)(=O)N2CCOCC2)ccc1N1CCCC1	none (no result: INS promoter inh)
Clc1ccc2nc3ccccn3c2c1	none
Cc1ccc(N=Nc2ccc(O)c(/C=N\NC(=O)c3ccc(N)cc3)c2)cc1C	Wee1 degr inh 9.5 (no result: Ins promoter up)
CC(NC(=O)COC(=O)CC(c1ccccc1)c1ccccc1)c1ccccc1 (stereo not given)	none (no result: INS promoter inh)
Cc1ccc(-c2c3c(=O)n(C)c(=O)n(C)c3cn2Cc2cccnc2)cc1	Wee1 degr inh 23.8 (no result: INS promoter inh)
Cc1c(C(=O)O)c(C(=O)O)c2n1CCS2	none (no result: INS promoter inh, Hsp70 activator)
CCCCCOC(=O)CSc1nc2c(c(=O)[nH]c(=O)n2C)n1CCc1ccccc1	Wee1 degr inh 9.9
COc1ccccc1OCC(=O)NNC(=O)c1c(-c2ccccc2Cl)noc1C	none (no result: Ins promoter up)
CN(CC(=O)O/N=C(\N)c1cccc([N+](=O)[O-])c1)S(=O)(=O)c1ccccc1	none
N#CC(c1nc2ccccc2nc1N1CCCC1)S(=O)(=O)c1ccccc1 (stereo not given)	none (no result: INS promoter inh)
O=C1OCCN1C(=O)[C@H]1[C@H](c2ccc([N+](=O)[O-])cc2)C(c2cccc(Cl)c2)=NN1c1ccccc1	Wee1 degr inh 10.1 (no result: MDM2 E3 inh)
NCC12CC3CC(C1)CC(CN)(C3)C2	Ins promoter up 3.09 (no result: INS promoter inh)
O=C(COC(=O)C12CC3CC(CC(C3)C1)C2)Nc1ncc(Cl)cc1Cl	none
CC1=NN(c2cccc(C(=O)O)c2)C(=O)/C1=C\C=C\c1ccco1	MDM2 E3 inh 36 (no result: Ins promoter up)
Cc1ccccc1/C=N/Nc1ccnc2cc(Cl)ccc12	INS promoter inh 80
O=C(Nc1nnc(COc2ccc(Cl)cc2)s1)c1cccs1	INS promoter inh 80
Cc1cc(C)c(NC(=O)CN2C(=O)NC(CCc3ccccc3)C2=O)c(C)c1 (stereo not given)	Wee1 degr inh 11
Nc1ccc2nc3c(=O)n(CCc4ccccc4)c(=O)[nH]c3nc2c1	none (no result: INS promoter inh, Hsp70 activator)
O=C(CSc1nnnn1Cc1ccccc1)c1ccccc1F	INS promoter inh 93
CC[C@@H](C)[C@H](NC(=O)OC(C)(C)C)c1nnc(S(=O)(=O)Cc2cc(C)ccc2C)o1	INS promoter inh 72
CCOC(=O)N1CCN(C(=S)NC)CC1	INS promoter inh 72
CCOC(=O)N1CCN(C(=S)NC(C)(C)C)CC1	none (no result: Ins promoter up)
CCSC1=C(C#N)C(c2ccc(C)o2)CC(=O)N1 (stereo not given)	none (no result: INS promoter inh, Hsp70 activator)
O=C(C1CC1)N1CCc2sccc2C1c1ccc(Cl)cc1 (stereo not given)	none (no result: Ins promoter up, INS promoter inh, Hsp70 activator)
CCS(=O)(=O)N1CCC(C(=O)NCC2CCCO2)CC1 (stereo not given)	none (no result: INS promoter inh)
CSc1nc(-c2ccc(Cl)cc2)nn1C(=O)c1ccco1	INS promoter inh 83
Cn1c(C(C#N)C2=C(Cl)C(=O)N(c3ccccc3)C2=O)nc2ccccc21 (stereo not given)	none (no result: INS promoter inh)
COC(=O)c1ccccc1NC(=O)N1CCN(C/C=C/c2ccccc2)CC1	Wee1 degr inh 10
CCC(=O)NC1CCN(C(=S)NC)CC1	none
COC(=O)c1ccc(CSc2ncnc3c2nnn3-c2ccc(OC)cc2)o1	Wee1 degr inh 12
CCC(=O)NC(NC(=S)Nc1cccc2cccnc12)C(Cl)(Cl)Cl (stereo not given)	Wee1 degr inh 9.8
CC(N=C1CC(C)(C)CC(=O)/C1=C(/O)CCCN1C(=O)c2ccccc2C1=O)C(=O)O (stereo not given)	none (no result: Ins promoter up)
Cn1c(Cc2ccccc2)nnc1SCC(=O)c1ccc(Br)s1	INS promoter inh 95.5
COc1cc(-c2noc(CCCC(=O)Nc3ccc(C(N)=O)cc3)n2)cc(OC)c1OC	Wee1 degr inh 10 (no result: INS promoter inh, Hsp70 activator)
O=c1[nH]c(/C=C/c2ccccc2OC(F)F)nc2c1cnn2-c1ccccc1	Ins promoter up 3.2
CN(CCNC(=O)c1cn(C)c2ccc(S(=O)(=O)N(C)C)cc2c1=O)CCc1ccccc1	none (no result: INS promoter inh)
COc1nc(Nc2ccc([N+](=O)[O-])cc2)nc(NC2CCCCC2)n1	none
CN1CCN(C(=O)C2=C[C@@H](c3ccc(Br)cc3)C[C@@H](OCc3ccc(CO)cc3)O2)CC1	Wee1 degr inh 9.8 (no result: MDM2 E3 inh, INS promoter inh)
O=S(=O)(Cc1cc(NCc2ccccc2)nc(-c2ccccn2)n1)c1ccccc1	none
COc1ccc(NC(=O)/C(C#N)=C\c2ccc(OCc3ccc(C(=O)O)cc3)c(OC)c2)cc1	MDM2 E3 inh 30
Cc1ccc(NC(=O)c2cc(=O)n(Cc3ccccc3)c(=O)[nH]2)cc1C	none (no result: INS promoter inh)
CCN(CC)S(=O)(=O)c1cccc(C(=O)NC(C)C(c2cccs2)N2CCCC2)c1 (stereo not given)	none (no result: INS promoter inh)
Cc1cc(C(=O)OCC(=O)N2CCCC2)c2ccccc2n1	none
Cc1ccc(CNC(=O)CCC(=O)c2cccs2)cc1	none (no result: INS promoter inh)
Cc1c(C(=O)/C=C/N(C)C)nnn1-c1ccc(F)c(Cl)c1	Wee1 degr inh 10 (no result: INS promoter inh, Hsp70 activator)
COc1ccc(C)cc1S(=O)(=O)N(C)CC(=O)NC1CCCCC1	MDM2 E3 inh 30
O=C(Nc1ccc2c(c1)OCCO2)c1ccc(Br)o1	Wee1 degr inh 9.4 (no result: INS promoter inh)
O=C(c1cc2ccccc2oc1=O)N1CCN(c2ncccn2)CC1	INS promoter inh 79 (no result: Ins promoter up)
CCC(CC)C(=O)Nc1ccc(Cl)c(Cl)c1	none
CC1CN(c2nc(-c3ccccc3)nc3ccccc23)CC(C)O1 (stereo not given)	INS promoter inh 92
S=C(NCCN1CCOCC1)NC1CCCC1	none (no result: INS promoter inh)
COCC(C)n1c(SCc2ccc(OC)c(F)c2)nc2ccccc2c1=O (stereo not given)	none
CCN1CCN(Cc2nc3c(c(=O)n(C)c(=O)n3C)n2CCc2ccccc2)CC1	none (no result: MDM2 E3 inh)
O=C(C1=C[C@H](C2CC2)C[C@H](OCCCCO)O1)N1CCN(Cc2ccccc2)CC1	Ins promoter up 3.7 (no result: MDM2 E3 inh, INS promoter inh)
c1ccc2[nH]c(-c3ccnc4ccccc34)nc2c1	INS promoter inh 85.7!
Cc1ccc(CNc2nc(-c3cccs3)nc3ccccc23)cc1	none (no result: INS promoter inh)
O=C(N/N=C/c1cc(Cl)ccc1O)c1ccc(Br)cc1	none (no result: INS promoter inh)
Nc1ccc(C(=O)Nc2ccco2)cc1	none
CCC(=O)Nc1ccc2c(c1)ncn2-c1ccccc1	Ins promoter up 5
CC(C)C(=O)Nc1ccc2c(c1)nc1n2CCSC1	INS promoter inh 76
CCC1CCCCN1C(=O)c1ccc(OC2CCN(C(=O)C3CC3)CC2)cc1 (stereo not given)	none (no result: MDM2 E3 inh, INS promoter inh)
Cc1sc2ncn(Cc3ccccc3F)c(=O)c2c1C	none
O=C(CCCOc1ccc(Cl)cc1Cl)N/N=C/c1ccccc1	none (no result: MDM2 E3 inh)
CC1C/C(=C\c2cccnc2)C(=O)/C(=C/c2cccnc2)C1 (stereo not given)	Hsp70 activator 110
